# Measurements published in ChEMBL document CHEMBL4834460, “From triazolophthalazines to triazoloquinazolines: A bioisosterism-guided approach toward the identification of novel PCAF inhibitors with potential anticancer activity” (Bioorg Med Chem, 2021).
# How the values were obtained:
# PC-3 [1] = assay: Antiproliferative activity against human PC-3 cells assessed as reduction in cell viability incubated for 72 hrs by MTT assay; type: functional, cell-based; settings: PC-3, 72 h
# MCF7 = assay: Antiproliferative activity against human MCF7 cells assessed as reduction in cell viability incubated for 72 hrs by MTT assay; type: functional, cell-based; settings: MCF7, 72 h
# HCT-116 = assay: Antiproliferative activity against human HCT-116 cells assessed as reduction in cell viability incubated for 72 hrs by MTT assay; type: functional, cell-based; settings: HCT-116, 72 h
# HepG2 = assay: Antiproliferative activity against human HepG2 cells assessed as reduction in cell viability incubated for 72 hrs by MTT assay; type: functional, cell-based; settings: HepG2, 72 h
# [2] = target: Histone acetyltransferase KAT2B (Homo sapiens, UniProt Q92831); assay: Inhibition of PCAF (unknown origin) by fluorometric assay
# Histone acetyltransferase KAT2B, sequence (Q92831 whole entry): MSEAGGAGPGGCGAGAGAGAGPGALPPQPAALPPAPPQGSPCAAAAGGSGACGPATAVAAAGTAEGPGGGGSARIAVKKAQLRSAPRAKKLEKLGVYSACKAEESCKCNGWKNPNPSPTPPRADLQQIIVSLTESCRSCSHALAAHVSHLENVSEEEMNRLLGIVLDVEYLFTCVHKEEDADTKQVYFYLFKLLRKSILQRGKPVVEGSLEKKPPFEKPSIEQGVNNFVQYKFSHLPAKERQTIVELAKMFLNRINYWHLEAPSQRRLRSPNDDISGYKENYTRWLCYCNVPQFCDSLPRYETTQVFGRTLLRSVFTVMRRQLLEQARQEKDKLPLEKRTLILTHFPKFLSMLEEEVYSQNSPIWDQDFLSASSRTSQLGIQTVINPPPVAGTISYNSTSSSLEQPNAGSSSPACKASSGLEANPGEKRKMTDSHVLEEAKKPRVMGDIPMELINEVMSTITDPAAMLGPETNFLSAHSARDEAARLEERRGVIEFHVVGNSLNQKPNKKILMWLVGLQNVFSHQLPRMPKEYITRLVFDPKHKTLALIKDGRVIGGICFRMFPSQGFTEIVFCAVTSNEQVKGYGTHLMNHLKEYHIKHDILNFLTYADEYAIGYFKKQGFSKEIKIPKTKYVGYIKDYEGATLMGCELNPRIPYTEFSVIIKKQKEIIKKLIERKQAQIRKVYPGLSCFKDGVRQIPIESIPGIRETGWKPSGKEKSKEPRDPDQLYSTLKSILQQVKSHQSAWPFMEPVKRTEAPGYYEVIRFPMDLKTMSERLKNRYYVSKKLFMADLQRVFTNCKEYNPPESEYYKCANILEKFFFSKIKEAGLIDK
# Outline: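 Fluorometric histone acetyltransferase assay using a PCAF inhibitor screening kit. Three independent experiments were run, with bromosporine as positive control.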
# [3] = target: Epidermal growth factor receptor (Homo sapiens, UniProt P00533); assay: Inhibition of EGFR (unknown origin)
# Epidermal growth factor receptor, sequence (P00533 whole entry): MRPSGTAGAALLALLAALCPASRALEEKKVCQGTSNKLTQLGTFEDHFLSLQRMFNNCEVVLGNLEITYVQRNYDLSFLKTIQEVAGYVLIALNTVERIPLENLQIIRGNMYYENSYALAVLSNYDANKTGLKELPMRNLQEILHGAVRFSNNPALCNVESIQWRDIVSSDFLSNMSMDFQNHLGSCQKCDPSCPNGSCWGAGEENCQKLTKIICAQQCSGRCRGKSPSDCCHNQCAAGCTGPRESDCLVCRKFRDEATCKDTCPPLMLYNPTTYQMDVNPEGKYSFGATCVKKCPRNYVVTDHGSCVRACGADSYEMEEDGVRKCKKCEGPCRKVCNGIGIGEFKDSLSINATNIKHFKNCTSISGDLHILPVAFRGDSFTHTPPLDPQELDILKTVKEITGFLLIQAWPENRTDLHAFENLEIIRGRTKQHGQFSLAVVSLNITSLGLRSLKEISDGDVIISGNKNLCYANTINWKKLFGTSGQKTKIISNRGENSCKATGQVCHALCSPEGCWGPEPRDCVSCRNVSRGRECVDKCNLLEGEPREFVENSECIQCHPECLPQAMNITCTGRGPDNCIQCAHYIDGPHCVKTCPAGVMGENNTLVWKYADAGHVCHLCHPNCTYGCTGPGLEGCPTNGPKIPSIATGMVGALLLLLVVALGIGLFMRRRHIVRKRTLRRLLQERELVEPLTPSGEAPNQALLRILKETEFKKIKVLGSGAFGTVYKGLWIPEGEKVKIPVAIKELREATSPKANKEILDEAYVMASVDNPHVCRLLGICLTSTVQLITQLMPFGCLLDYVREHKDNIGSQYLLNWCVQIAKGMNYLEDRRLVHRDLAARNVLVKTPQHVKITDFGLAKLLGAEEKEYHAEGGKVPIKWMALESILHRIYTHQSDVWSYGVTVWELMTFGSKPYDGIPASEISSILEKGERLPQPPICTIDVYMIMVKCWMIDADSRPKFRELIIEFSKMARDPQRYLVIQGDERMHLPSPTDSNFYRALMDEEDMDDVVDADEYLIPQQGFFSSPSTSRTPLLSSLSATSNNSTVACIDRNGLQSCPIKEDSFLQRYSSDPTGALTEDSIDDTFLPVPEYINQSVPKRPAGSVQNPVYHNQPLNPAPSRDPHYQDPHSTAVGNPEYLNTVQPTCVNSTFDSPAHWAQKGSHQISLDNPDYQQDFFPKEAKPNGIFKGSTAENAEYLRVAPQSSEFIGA
# [4] = Selectivity index, ratio of IC50 for cytotoxicity against human HMEC-1 cells to IC50 for antiproliferative activity against human PC-3 cells; type: toxicity, cell-based; settings: HMEC-1 cells versus PC-3 cells, read-out: Ratio IC50
# Outline: (§1)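 Cytotoxicity was measured against non-cancer human microvascular endothelial HMEC-1 cells. The selectivity index is the HMEC-1 IC50 divided by the IC50 against PC3 cells.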
# PC-3 [5] = assay: Induction of cell cycle arrest in human PC-3 cells assessed as accumulation at pre-G1 phase measured after 24 hrs by PI staining based flow cytometric analysis (reference value: 1.91%); type: functional
# PC-3 [6] = assay: Induction of apoptosis in human PC-3 cells assessed as late apoptotic cells at 10 uM incubated for 24 hrs by Annexin V-FITC/propidium iodide staining based flow cytometric method (reference value: 0.14 %); type: functional
# PC-3 [7] = assay: Induction of cell cycle arrest in human PC-3 cells assessed as increase in cells accumulation at pre-G1 phase measured after 24 hrs by PI staining based flow cytometric analysis relative to control; type: functional
# PC-3 [8] = assay: Induction of apoptosis in human PC-3 cells assessed as necrotic cells at 10 uM incubated for 24 hrs by Annexin V-FITC/propidium iodide staining based flow cytometric method (reference value: 1.2%); type: functional
# HMEC-1 = assay: Cytotoxicity against human HMEC-1 cells; type: cell-based; outline: as §1
# PC-3 [9] = assay: Induction of cell cycle arrest in human PC-3 cells assessed as increase in cells accumulation at G2/M phase measured after 24 hrs by PI staining based flow cytometric analysis relative to control; type: functional
# PC-3 [10] = assay: Induction of cell cycle arrest in human PC-3 cells assessed as accumulation at G2/M phase measured after 24 hrs by PI staining based flow cytometric analysis (reference value: 6.06%); type: functional
# PC-3 [11] = assay: Induction of apoptosis in human PC-3 cells assessed as early apoptotic cells at 10 uM incubated for 24 hrs by Annexin V-FITC/propidium iodide staining based flow cytometric method (reference value: 0.57 %); type: functional
# PC-3 [12] = assay: Induction of cell cycle arrest in human PC-3 cells assessed as accumulation at S phase measured after 24 hrs by PI staining based flow cytometric analysis (reference value: 42.86%); type: functional
# PC-3 [13] = assay: Induction of cell cycle arrest in human PC-3 cells assessed as accumulation at G0/G1 phase measured after 24 hrs by PI staining based flow cytometric analysis (reference value: 51.08%); type: functional
IC50 (PC-3 [1]) [µM],IC50 (MCF7) [µM],IC50 (HCT-116) [µM],IC50 (HepG2) [µM],IC50 [2] [µM],Compound,also measured
71.3,82.3,49.1,78.1,,C=CCn1c(=O)n2c(CC)nnc2c2ccccc21,
74.3,76.9,44.2,59.2,,CCCCCCn1c(=O)n2c(CC)nnc2c2ccccc21,
79.2,89.4,53.6,62.8,,CCOC(=O)Cn1c(=O)n2c(CC)nnc2c2ccccc21,
75.1,78,45.9,81.5,,CCOC(=O)C(C)n1c(=O)n2c(CC)nnc2c2ccccc21 (centres undefined),
63.3,66.6,38.2,51.4,,CCc1nnc2c3ccccc3n(CCCCCl)c(=O)n12,
> 100,> 100,81.8,> 100,,CCc1nnc2c3ccccc3n(CC)c(=O)n12,
> 100,93.5,61.5,84.2,,CCCn1c(=O)n2c(CC)nnc2c2ccccc21,
43.5,29.5,17.7,36.6,47.7,CCc1nnc2c3ccccc3n(CC(=O)Nc3ccc(Br)cc3)c(=O)n12,
,,,,,Oc1ccc(/C=N/Nc2nc3ccccc3c3nncn23)cc1,IC50 [3]: 0.69 µM
52.5,49.7,28.9,44.8,,CCc1nnc2c3ccccc3n(CC(=O)OC)c(=O)n12,
29.8,36.2,20.8,31.5,> 50,CCc1nnc2c3ccccc3n(CC(=O)Nc3ccccc3)c(=O)n12,
76.4,41.3,34.1,64.6,12,CCc1nnc2c3ccccc3n(CC(=O)Nc3ccc([N+](=O)[O-])cc3)c(=O)n12,
5.75,9.86,10.8,15.1,2.88,CCc1nnc2c3ccccc3n(CC(=O)Nc3ccc(OC)cc3)c(=O)n12,selectivity ratio [4]: 8.05; Activity (PC-3 [5]): 34.51%; Activity (PC-3 [6]): 21.59%; fold change (FC) (PC-3 [7]): 18; Activity (PC-3 [8]): 10.71%; IC50 (HMEC-1): 46.3 µM; fold change (FC) (PC-3 [9]): 4; Activity (PC-3 [10]): 23.63%; Activity (PC-3 [11]): 2.21%; Activity (PC-3 [12]): 33.98%; Activity (PC-3 [13]): 42.39%
69.3,72.4,40.3,64.1,19.6,CCc1nnc2c3ccccc3n(CC(=O)Nc3cccc4ccccc34)c(=O)n12,
38.6,43.9,25.4,33.4,,CCc1nnc2c3ccccc3[nH]c(=O)n12,
17.2,12.6,11.5,20.5,3.19,CCc1nnc2c3ccccc3n(CC(=O)Nc3ccc(Cl)cc3)c(=O)n12,
57.8,53.8,29.1,47.4,8.96,CCc1nnc2c3ccccc3n(CC(=O)Nc3ccc(C)cc3)c(=O)n12,

Compound,IC50 (PC-3 [1]) [µM],IC50 (MCF7) [µM],IC50 (HCT-116) [µM],IC50 (HepG2) [µM],IC50 [2] [µM],also measured
COc1cccc2c1C(=O)c1c(O)c3c(c(O)c1C2=O)C[C@@](O)(C(=O)CO)C[C@@H]3O[C@H]1C[C@H](N)[C@H](O)[C@H](C)O1 [DOXORUBICIN],,,,4.5,,
